Consider four compounds from ChEMBL document CHEMBL1154210, “Reversal of fluconazole resistance by sulfated sterols from the marine sponge Topsentia sp” (J Nat Prod, 2009).

Series [1] deals with Saccharomyces cerevisiae. In words: Antimicrobial activity against azole-resistant Saccharomyces cerevisiae expressing null pump at 13 uM after 40 to 48 hrs in presence of fluconazole. Type of series: functional. The method in brief: (§1)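 S. cerevisiae strains (MDR1-overexpressing or null pump) inoculated in YPD at 1 × 10^4 CFU/mL final into saline-diluted samples. Fluconazole in DMSO at ~1/10th its IC50, with DMSO-only duplicates. Absorbance at 630 nm read before and after 40–48 h at 30 °C. Checkerboard IC50s combined into FIC (combination/alone ratios summed).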

In series [2] the test system is Saccharomyces cerevisiae. In words: Antimicrobial activity against azole-resistant Saccharomyces cerevisiae expressing CDR1 efflux pump at 13 uM after 40 to 48 hrs in presence of fluconazole. Type of series: functional. The method in brief: (§2)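 Checkerboard combination in S. cerevisiae CDR1 efflux pump strain: compound diluted in 0.9% saline, crossed with FLU (in DMSO) over all concentration pairs; inoculum in YPD broth at 1 × 10^4 CFU/mL; incubated 30 °C for 40–48 h; growth read at 630 nm before and after incubation. FIC = (IC50 combined/IC50 alone) summed for compound and FLU.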

Series [3] concerns Saccharomyces cerevisiae. In words: Antimicrobial activity against azole-resistant Saccharomyces cerevisiae expressing MDR1 at 13 uM after 40 to 48 hrs in presence of fluconazole. Type of series: functional. An outline of the steps: as §1
Series [4] relates to Candida albicans. In words: Antimicrobial activity against fluconazole-susceptible Candida albicans isolate 1 at 13 uM ater 24 hrs in presence of fluconazole. Type of series: functional. An outline of the steps:
(§3)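 C. albicans isolates #1 and #17 in YPD at 1 × 10^4 CFU/mL final with saline-diluted samples plus fluconazole (DMSO) at ~1/3rd its IC50. 630 nm readings taken before and after 24 h at 37 °C. FIC was derived from checkerboard IC50s of each agent alone and in combination.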

Series [5] deals with Candida albicans. In words: Antimicrobial activity against fluconazole-resistant Candida albicans isolate 17 at 13 uM ater 24 hrs in presence of fluconazole. Type of series: functional. An outline of the steps:
as §3

For series [6], the system named is Candida albicans. In words: Antimicrobial activity against fluconazole-susceptible Candida albicans 1587 at 189 uM ater 24 hrs in presence of fluconazole. Type of series: functional. The method in brief:
(§4)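 Broth microdilution in YPD with C. albicans inoculum at 1 × 10^4 CFU/mL final; samples diluted in 0.9% saline. Fluconazole in DMSO at ~1/3rd its IC50, with DMSO-only duplicates. OD 630 nm read before and after 37 °C for 24 h. A checkerboard of sample × fluconazole gave FIC = sum of combination/alone IC50 ratios for each agent.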

The test system of series [7] is Candida albicans. In words: Antimicrobial activity against fluconazole-resistant Candida albicans 1758 over expressing MDR1 at 189 uM ater 24 hrs in presence of fluconazole. Type of series: functional. An outline of the steps:
as §4

The test system of another series is Nakaseomyces glabratus. In words: Antimicrobial activity against Candida glabrata. Type of series: functional, organism-based.
Another series deals with Pichia kudriavzevii. In words: Antimicrobial activity against Candida Krusei. Type of series: functional, organism-based.
A further series deals with Cryptococcus neoformans. In words: Antimicrobial activity against Cryptococcus neoformans. The series is classed as functional, organism-based.
For series [8], the system named is Plasmodium falciparum. In words: Antiprotozoal activity Plasmodium falciparum W2. Type of series: functional, organism-based.
The subject of a further series is Staphylococcus aureus. In words: Antimicrobial activity against methicillin resistant Staphylococcus aureus. Type of series: functional, organism-based.
Series [9] concerns Mycobacterium intracellulare. In words: Antimicrobial activity against Mycobacterium intracellular. The series is classed as functional, organism-based.
Series [10] relates to Plasmodium falciparum. In words: Antiprotozoal activity Plasmodium falciparum D6. Type of series: functional, organism-based.
Another series deals with Leishmania donovani. In words: Antiprotozoal activity Leishmania donovani by Alamar blue assay. The series is classed as functional, organism-based. On the technique in general: Resazurin is reduced to fluorescent resorufin, in cell work by metabolically active cells.
The subject of series [11] is Vero. In words: Cytotoxicity against african green monkey Vero cells at 9 uM after 48 hrs by neutral red assay. The series is classed as cell-based. As to conditions: chlorocebus sabaeus.
For series [12], the system named is Vero. In words: Cytotoxicity against african green monkey Vero cells at 11.2 uM after 48 hrs by neutral red assay. Type of series: cell-based. As to conditions: chlorocebus sabaeus.
The test system of series [13] is Saccharomyces cerevisiae. In words: Antimicrobial activity against azole-resistant Saccharomyces cerevisiae expressing null pump at 26 uM after 40 to 48 hrs in presence of fluconazole. The series is classed as functional. The method in brief:
as §1

In series [14] the test system is Saccharomyces cerevisiae. In words: Antimicrobial activity against azole-resistant Saccharomyces cerevisiae expressing CDR1 efflux pump at 26 uM after 40 to 48 hrs in presence of fluconazole. Type of series: functional. An outline of the steps:
as §2

Series [15] has as its system Saccharomyces cerevisiae. In words: Antimicrobial activity against azole-resistant Saccharomyces cerevisiae expressing MDR1 at 26 uM after 40 to 48 hrs in presence of fluconazole. Type of series: functional. The method in brief:
as §1

Series [16] concerns Candida albicans. In words: Antimicrobial activity against fluconazole-susceptible Candida albicans isolate 1 at 26 uM ater 24 hrs in presence of fluconazole. The series is classed as functional. The method in brief:
as §3

Series [17] relates to Candida albicans. In words: Antimicrobial activity against fluconazole-resistant Candida albicans isolate 17 at 26 uM ater 24 hrs in presence of fluconazole. Type of series: functional. The method in brief:
as §3

Series [18] relates to Candida albicans. In words: Antimicrobial activity against Fluconazole susceptible Candida albicans 1587 at 5.7 uM ater 24 hrs in presence of fluconazole. The series is classed as functional. The method in brief: as §4
Series [19] relates to Candida albicans. In words: Antimicrobial activity against fluconazole-resistant Candida albicans 1758 over expressing MDR1 at 5.7 uM ater 24 hrs in presence of fluconazole. The series is classed as functional. An outline of the steps:
as §4

Series [20] concerns Candida albicans. In words: Antimicrobial activity against Fluconazole susceptible Candida albicans 1587 at 194 uM ater 24 hrs in presence of fluconazole. The series is classed as functional. The method in brief: as §4
Series [21] concerns Candida albicans. In words: Antimicrobial activity against fluconazole-resistant Candida albicans 1758 over expressing MDR1 at 194 uM ater 24 hrs in presence of fluconazole. The series is classed as functional. An outline of the steps:
as §4

For series [22], the system named is Vero. In words: Cytotoxicity against african green monkey Vero cells at 9.25 uM after 48 hrs by neutral red assay. Type of series: cell-based. The following applies: chlorocebus sabaeus.

The source made the active and inactive calls. The calls are words filed in the database; no cut-off is given here.

As to `C/C=C(\CC[C@](C)(O)[C@H]1[C@@H](O)C[C@H]2[C@@H]3CCc4cc(OS(=O)(=O)[O-])ccc4[C@H]3CC[C@@]21C)C(C)C.[Na+]`, the “fractional inhibitory concentration index (FICI)” value amounted to 1.1 in the series with Saccharomyces cerevisiae [1]; 1.04 in the series with Saccharomyces cerevisiae [2]; 0.08 in the series on Saccharomyces cerevisiae [3]; 1.5 in the series on Candida albicans [4]; 1.3 in the series with Candida albicans [5]; 1.7 in the series with Candida albicans [6]. For the same compound, in the series with Candida albicans [7], the “fractional inhibitory concentration index (FICI)” value stood at 0.2. The outcome (with Nakaseomyces glabratus; in the series with Pichia kudriavzevii; with Cryptococcus neoformans; in the series with Plasmodium falciparum [8]; with Staphylococcus aureus; in series [9]) was inactive. For the same compound, the result in the series with Plasmodium falciparum [10] and in the series on Leishmania donovani was inactive. Besides, in the series with Vero [11], the Activity entry is “Non-toxic”.
As to `C/C=C(\CC[C@](C)(O)[C@H]1[C@@H](O)C[C@H]2[C@@H]3CCc4cc(O)ccc4[C@H]3CC[C@@]21C)C(C)C` [GEODISTEROL], the outcome (in the series with Nakaseomyces glabratus; in the series on Pichia kudriavzevii; in the series with Cryptococcus neoformans; with Plasmodium falciparum [8]; with Staphylococcus aureus; in series [9]) was inactive. The result in the series with Plasmodium falciparum [10] and in the series with Leishmania donovani was inactive. Moreover, the Activity result in the series with Vero [12] is “Non-toxic”.
On to `CC(C)[C@@H]1OC(=O)[C@@H](Cc2ccccc2)N(C)C(=O)[C@H](C(C)C)OC(=O)[C@@H](Cc2ccccc2)N(C)C(=O)[C@H](C(C)C)OC(=O)[C@@H](Cc2ccccc2)N(C)C1=O` [BEAUVERICIN], for which the “fractional inhibitory concentration index (FICI)” value in the series with Saccharomyces cerevisiae [13] stood at 3.38; in the series on Saccharomyces cerevisiae [14], 0.04; in the series on Saccharomyces cerevisiae [15], 2.28; in the series with Candida albicans [16], 0.5; in the series with Candida albicans [17], 0.7; in the series with Candida albicans [18], 0.5. In addition, the “fractional inhibitory concentration index (FICI)” value in the series with Candida albicans [19] was 2.8.
Regarding `C=C(CC[C@](C)(O)[C@H]1[C@@H](O)C[C@H]2[C@@H]3CCc4cc(OS(=O)(=O)[O-])ccc4[C@H]3CC[C@@]21C)C(C)C.[Na+]`, the “fractional inhibitory concentration index (FICI)” value in the series with Saccharomyces cerevisiae [1] is on record as 0.75; with Saccharomyces cerevisiae [2] it was 1.34; with Saccharomyces cerevisiae [3] it was 0.15; in the series with Candida albicans [4], 1.7; in the series with Candida albicans [5], 1.8; with Candida albicans [20], 1.6. The “fractional inhibitory concentration index (FICI)” value in the series on Candida albicans [21] is given as 0.2. Besides, the result (with Nakaseomyces glabratus; in the series with Pichia kudriavzevii; in the series on Cryptococcus neoformans; with Plasmodium falciparum [8]; with Staphylococcus aureus; in series [9]) was inactive. The outcome with Plasmodium falciparum [10] and in the series on Leishmania donovani was inactive. The Activity result in the series on Vero [22] is “Non-toxic”.
